Measurements published in ChEMBL document CHEMBL1123881, “Synthesis and antiarrhythmic activity of new 3-[2-(omega-aminoalkoxy)phenoxy]-4-phenyl-3-buten-2-ones and related compounds” (J Med Chem, 1987).
Values after ≈ are worked out from the molar mass of the structure shown.

How the values were obtained:
[1] = The compound was tested for acute toxicity when given intraperitoneally in mouse.; format: organism-based; conditions: in vivo, ip
How it was run: (§1)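 Albino CF1 mice of both sexes, 18-20 g, dosed intraperitoneally; survivors observed for 1 week; ten mice per dose. LD50 derived by probit method, confidence limits at p = 0.05.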

Oryctolagus cuniculus = species: Oryctolagus cuniculus; assay: Tested in vitro for antiarrhythmic activity in isolated rabbit atria; format: functional; conditions: Heart
How it was run: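 Atria from New Zealand rabbits in oxygenated Ringer-Locke at 29 °C, paced with 10-ms, 10-V rectangular pulses at rising frequency to find the maximum driven frequency. This was remeasured before and 10, 15 and 20 min after drug addition. Dose-response curves on the same tissue, repeated 3-5 times. EC values by probit.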

Rattus norvegicus [2] = assay: Antiarrhythmic activity ( protection against CaCl2 induced ventricular fibrillation ) in anesthetized rat administered intravenously; format: functional; conditions: Heart, iv
How it was run: (§2)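 Sprague-Dawley albino rats, 180-200 g, conscious or urethane-anesthetized (2.8 g/kg sc). Compound given via caudal or portal vein 2 min, or orally 60 min, before rapid iv 8% CaCl2 at 1 mL/kg. Lead II ECG monitored for fibrillation within 10 min. Five to ten rats per dose.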

[3] = The compound was tested for acute toxicity when given intravenously in rat; format: organism-based; conditions: in vivo, iv
How it was run: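 Sprague-Dawley rats of both sexes, 120-140 g, dosed intravenously; survivors observed for 1 week. LD50 derived by probit method, confidence limits at p = 0.05.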

[4] = The compound was tested for acute toxicity when given intraperitoneally in mouse; format: organism-based; conditions: in vivo, ip; how it was run: as §1
Canis familiaris [5] = assay: The compound was tested for antiarrhythmic activity in infarcted conscious dog through iv(ear or caudal vein); format: functional; conditions: Canis lupus familiaris, Heart
How it was run: (§3)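 Beagle dogs of both sexes, 10-14 kg, coronary ligature under pentobarbital (30 mg/kg iv) with artificial ventilation. Next day, dogs without spontaneous arrhythmia get epinephrine 2-10 µg/kg iv (ear vein). Compound then given iv. ECG at 5-180 min, with epinephrine re-challenge at each time. Maximal ectopic beats/min counted before and after each dose, in 2-4 dogs.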

Canis familiaris [6] = assay: Antiarrhythmic activity ( protection against epinephrine induced ventricular fibrillation ) in post infarcted conscious dog administered iv(ear or caudal vein); format: functional; conditions: Canis lupus familiaris, Heart
Mus musculus [7] = assay: Antiarrhythmic activity ( protection against aconitine induced initial arrhythmia ) in anesthetized mouse administered perorally; format: functional; conditions: Heart, po
How it was run: (§4)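 Albino CF1 mice of both sexes, 20-22 g, pentobarbital-anesthetized (60 mg/kg ip), lead II ECG. Dosing iv (caudal vein) 2 min or orally 60 min before aconitine infusion, 8 µg/mL at 0.32 mL/min for 3 min. ECG read every 10 s. Endpoint is time to initial arrhythmia and to ventricular tachycardia. Ten mice per dose; probit analysis.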

Mus musculus [8] = assay: Antiarrhythmic activity ( protection against aconitine induced initial arrhythmia ) in anesthetized mouse administered through iv(ear or caudal vein); format: functional; conditions: Heart; how it was run: as §4
Mus musculus [9] = assay: Antiarrhythmic activity ( protection against aconitine induced ventricular tachycardia) in anesthetized mouse administered perorally; format: functional; conditions: Heart, po; how it was run: as §4
Rattus norvegicus [10] = assay: Activity on heart rate in anesthetized rat when induced through femoral vein (iv), at 5 mg/kg; format: functional
How it was run: (§5)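 Heart rate in anesthetized rats, given iv (femoral vein) or into the portal vein. Rate recorded a few seconds before drug administration.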

Rattus norvegicus [11] = assay: The compound was tested for activity on heart rate in anesthetized rat when induced through portal vein (ipv),at 14 mg/kg; format: functional; how it was run: as §5
Rattus norvegicus [12] = assay: The compound was tested for blood electrolyte K+ in rat serum when induced through femoral vein (iv),at 20 mg/kg; format: functional
How it was run: (§6)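 Sprague-Dawley rats of both sexes, 140-150 g. Serum K+ measured by flame photometry 1 h after iv dosing. Five rats per dose.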

Rattus norvegicus [13] = assay: Antiarrhythmic activity ( protection against CaCl2 induced ventricular fibrillation ) in conscious rat administered intravenously; format: functional; conditions: Heart, iv; how it was run: as §2
Rattus norvegicus [14] = assay: Antiarrhythmic activity ( protection against CaCl2 induced ventricular fibrillation ) in conscious rat administered orally (po); format: functional; conditions: Heart; how it was run: as §2
Rattus norvegicus [15] = assay: Antiarrhythmic activity (protection against CaCl2 induced ventricular fibrillation) in anesthetized rat administered through portal vein (ipv); format: functional; conditions: Heart; how it was run: as §2
Mus musculus [16] = assay: Antiarrhythmic activity ( protection against aconitine induced ventricular tachycardia) in anesthetized mouse administered through iv(ear or caudal vein); format: functional; conditions: Heart; how it was run: as §4
Canis familiaris [17] = assay: The compound was tested for antiarrhythmic activity in infarcted conscious dog through iv; format: functional; conditions: Canis lupus familiaris, Heart; how it was run: as §3
Canis familiaris [18] = assay: Antiarrhythmic activity ( protection against epinephrine induced ventricular fibrillation ) in post infarcted conscious dog administered iv.; format: functional; conditions: Canis lupus familiaris, Heart
Mus musculus [19] = assay: Antiarrhythmic activity (protection against aconitine induced initial arrhythmia) in anesthetized mouse administered through iv.; format: functional; conditions: Heart; how it was run: as §4
Mus musculus [20] = assay: Antiarrhythmic activity (protection against aconitine induced ventricular tachycardia) in anesthetized mouse administered through iv.; format: functional; conditions: Heart; how it was run: as §4
Rattus norvegicus [21] = assay: The compound was tested for activity on heart rate in anesthetized rat when induced through femoral vein (iv) at a dose of 1 mg/kg; format: functional; how it was run: as §5
Rattus norvegicus [22] = assay: The compound was tested for blood electrolyte K+ in rat serum when induced through femoral vein (iv) at a dose of 5 mg/kg; format: functional; how it was run: as §6
Rattus norvegicus [23] = assay: The compound was tested for activity on heart rate in anesthetized rat when induced through portal vein (ipv) at a dose of 2 mg/kg; format: functional; how it was run: as §5
Mus musculus [24] = species: Mus musculus; assay: The compound was tested for effective concentration (intradermal injection) that caused local anesthesia in 50% of mice by tail-clip method; format: functional, organism-based

Compound	LD50 [1]	EC30 (Oryctolagus cuniculus)	ED50 (Rattus norvegicus [2])	LD50 [3]	LD50 [4]	also measured
CC(=O)/C(=C\c1ccccc1)Oc1ccccc1OCCCN1CCCCC1	62 mg/kg	1.6 mg/L (≈ 4.22 µM)	0.2 mg/kg	6.5 mg/kg	–	–
CCN(CC)CCOc1ccccc1OC(Cc1ccccc1)C(C)O (stereo not drawn)	–	2.5 mg/L (≈ 6.99 µM)	1 mg/kg	–	85 mg/kg	–
CCN(CC)CCOc1ccccc1OC(Cc1ccccc1)C(C)=O (stereo not drawn)	–	10 mg/L (≈ 28.1 µM)	0.75 mg/kg	11.7 mg/kg	92 mg/kg	–
CC(=O)/C(=C\c1ccccc1)Oc1ccc(OCC(C)N(C)C)cc1 (stereo not drawn)	100 mg/kg	3.5 mg/L (≈ 10.3 µM)	3 mg/kg	–	–	–
CCN(CC)CCOc1ccc(O/C(=C/c2ccccc2)C(C)=O)cc1	163 mg/kg	3 mg/L (≈ 8.49 µM)	2 mg/kg	–	–	–
CC(=O)/C(=C\c1ccccc1)Oc1ccccc1OCC(O)CNC(C)(C)C (stereo not drawn)	80 mg/kg	0.51 mg/L (≈ 1.33 µM)	–	17 mg/kg	–	–
CC(=O)/C(=C\c1ccccc1)Oc1ccccc1OCCN(C(C)C)C(C)C	–	1 mg/L (≈ 2.62 µM)	0.5 mg/kg	10.1 mg/kg	125 mg/kg	–
CC(=O)/C(=C\c1ccccc1)Oc1ccccc1OCCN1CCCCC1	–	3 mg/L (≈ 8.21 µM)	–	11.2 mg/kg	63 mg/kg	–
CC(=O)/C(=C\c1ccccc1)Oc1cc(Cl)ccc1OCCN(C(C)C)C(C)C	165 mg/kg	2 mg/L (≈ 4.81 µM)	0.62 mg/kg	–	–	–
C/C=C(/Oc1ccccc1OCCN(CC)CC)C(C)=O	80 mg/kg	5 mg/L (≈ 17.2 µM)	3 mg/kg	–	–	–
CC(=O)/C(=C\c1ccccc1)Oc1ccccc1OCC(O)CN1CCN(C)CC1 (stereo not drawn)	175 mg/kg	10 mg/L (≈ 24.4 µM)	7.5 mg/kg	–	–	–
CCN(CC)CCOc1ccc(Cl)cc1O/C(=C/c1ccccc1)C(C)=O	170 mg/kg	2 mg/L (≈ 5.16 µM)	0.6 mg/kg	–	–	–
CCN(CC)CCNC(=O)c1ccc(N)cc1 [PROCAINAMIDE]	–	45.8 mg/L (≈ 195 µM)	48.1 mg/kg	121 mg/kg	312 mg/kg	–
C=C[C@H]1CN2CC[C@H]1C[C@@H]2[C@@H](O)c1ccnc2ccc(OC)cc12 [QUINIDINE]	–	3.9 mg/L (≈ 12 µM)	–	–	–	ED50 (Canis familiaris [5]): 5.5 mg/kg; ED50 (Canis familiaris [6]): 1 mg/kg; ED50 (Mus musculus [7]): 122 mg/kg; ED50 (Mus musculus [8]): 15.2 mg/kg; ED50 (Mus musculus [9]): 158 mg/kg; Activity (Rattus norvegicus [10]): -30%; Activity (Rattus norvegicus [11]): -36%; Activity (Rattus norvegicus [12]): 3%; ED50 (Rattus norvegicus [13]): 3.2 mg/kg; ED50 (Rattus norvegicus [14]): 47.7 mg/kg; ED50 (Rattus norvegicus [15]): 13.5 mg/kg; ED50 (Mus musculus [16]): 14 mg/kg
CCN(CC)CCOc1ccccc1O/C(=C/c1ccccc1)C(C)=O [ZOCAINONE]	72 mg/kg	0.7 mg/L (≈ 1.98 µM)	0.46 mg/kg	8.9 mg/kg	–	ED50 (Canis familiaris [17]): 2 mg/kg; ED50 (Canis familiaris [18]): 2 mg/kg; ED50 (Mus musculus [7]): 132 mg/kg; ED50 (Mus musculus [9]): 149 mg/kg; ED50 (Mus musculus [19]): 7.5 mg/kg; ED50 (Mus musculus [20]): 11 mg/kg; Activity (Rattus norvegicus [21]): -15%; Activity (Rattus norvegicus [22]): 12%; ED50 (Rattus norvegicus [13]): 0.88 mg/kg; ED50 (Rattus norvegicus [14]): 13.6 mg/kg; ED50 (Rattus norvegicus [15]): 2.3 mg/kg; Activity (Rattus norvegicus [23]): -1%; EC50 (Mus musculus [24]): 0.01 mg/L (≈ 0.0283 µM)
